{"source": "ChEMBL document CHEMBL1142420", "about": "“Synthesis and DNA-cleaving activity of lactenediynes conjugated with DNA-complexing moieties” (2008)", "note": "Active and inactive are the calls of the source. The rule behind the calls is not given here.", "data": [{"test_system": "Escherichia coli", "experiment": "Induction of plasmid pBR322 DNA cleavage assessed as concentration required to cleave 50% of DNA after 24 hrs by gel electrophoresis", "in_short": "(§1)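 Supercoiled pBR322 (90% form I) diluted to 50 µg/mL (75 µM/bp) in pH 7.5 Tris 40 mM/EDTA 4 mM. Incubated 24 h at 37 °C, then run on agarose gel with ethidium bromide and viewed at 302 nm. Form I versus II+III quantified by densitometry after subtracting form II present in the control.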", "units": {"CS50": "µM"}, "values": [{"compound": "CC(=O)O[C@@H]1C#C/C=C\\C#CC[C@H]2C(=O)N(C(=O)NCCC(=O)NCc3ccccc3)[C@H]12", "CS50": 25}, {"compound": "CC(=O)O[C@@H]1C#C/C=C\\C#CC[C@H]2C(=O)N(C(=O)NCc3ccccc3)[C@H]12", "CS50": 70}, {"compound": "CC(=O)O[C@@H]1C#C/C=C\\C#CC[C@H]2C(=O)N(C(=O)Nc3cccc4ccccc34)[C@H]12", "CS50": 25}, {"compound": "CC[C@@]1(O)C(=O)OCc2c1cc1n(c2=O)Cc2c-1nc1ccccc1c2/C=N/OCCNC(=O)CCNC(=O)N1C(=O)[C@@H]2CC#C/C=C\\C#C[C@@H](OC(C)=O)[C@H]21", "CS50": 10}, {"compound": "CCCCNC(=O)c1cc(NC(=O)c2cc(NC(=O)CCNC(=O)N3C(=O)[C@@H]4CC#C/C=C\\C#C[C@@H](OC(C)=O)[C@H]43)n(C)c2)n(C)c1", "CS50": 15}, {"compound": "CC(=O)O[C@@H]1C#C/C=C\\C#CC[C@H]2C(=O)N(C(=O)NCCCCCN(C)C(=O)Cc3cccc4ccccc34)[C@H]12", "CS50": 25}, {"compound": "CC(=O)O[C@@H]1C#C/C=C\\C#CC[C@H]2C(=O)N(C(=O)NCc3cccc4ccccc34)[C@H]12", "CS50": 25}, {"compound": "CC(=O)O[C@H]1C#C/C=C\\C#CC[C@H]2C(=O)N(C(=O)NCc3cccc4ccccc34)[C@H]12", "CS50": 25}, {"compound": "CC(=O)O[C@H]1C#C/C=C\\C#CC[C@H]2C(=O)N(C(=O)OC(C)(C)C)[C@H]12", "CS50": 30}, {"compound": "CC(=O)Nc1cc(C(=O)Nc2cc(C(=O)N(C)CCCCCNC(=O)N3C(=O)[C@@H]4CC#C/C=C\\C#C[C@@H](OC(C)=O)[C@H]43)n(C)c2)n(C)c1", "CS50": 35}, {"compound": "CC(C)(C)OC(=O)N1C(=O)[C@@H]2CC#C/C=C\\C#C[C@@H](OC(=O)Cc3cccc4ccccc34)[C@H]21", "CS50": 80}, {"compound": "CC(=O)O[C@@H]1C#C/C=C\\C#CC[C@H]2C(=O)N(C(=O)NCCc3cccc4ccccc34)[C@H]12", "CS50": 40}, {"compound": "CC(C)(C)OC(=O)N1C(=O)[C@@H]2CC#C/C=C\\C#C[C@@H](OC(=O)CCc3ccc4ccccc4c3)[C@H]21", "CS50": 150}, {"compound": "CC(=O)O[C@@H]1C#C/C=C\\C#CC[C@H]2C(=O)N(C(=O)NCCc3ccc4ccccc4c3)[C@H]12", "CS50": 150}, {"compound": "CC(=O)O[C@@H]1C#C/C=C\\C#CC[C@H]2C(=O)N(C(=O)NCc3ccc4ccccc4c3)[C@H]12", "CS50": 70}, {"compound": "CC(C)(C)OC(=O)N1C(=O)[C@@H]2CC#C/C=C\\C#C[C@@H](OC(=O)CCc3cccc4ccccc34)[C@H]21", "CS50": 80}, {"compound": "CC(=O)O[C@@H]1C#C/C=C\\C#CC[C@H]2C(=O)N(C(=O)Nc3ccc4ccccc4c3)[C@H]12", "CS50": 200}]}, {"test_system": "Escherichia coli", "experiment": "Induction of plasmid pBR322 DNA cleavage at 1 mM after 24 hrs by gel electrophoresis", "in_short": "as §1", "values": [{"compound": "CON1C(=O)[C@@H]2CC#C/C=C\\C#CC(C)[C@H]21", "note": "(stereo partly drawn)", "Activity": "inactive"}]}]}
